From article PMC4593655 (Bioorganic & medicinal chemistry, 2015)

Key:
[1] = tested on: NCI full panel of 60 cell lines; test: NCI 5-dose assay, full panel overview; assay type: cell-based, human; conditions: for CC50: Homo sapiens, 60 cell, read-out: pLC50 MG_MID (converted); for cytotoxicity in NCI screen: in words; for pTGI MG_MID: mean graph midpoint over all tested cell lines; for pTGI No. giving positive results: number of cell lines for which TGI ≤100 μM; for cellular lines with 50% growth inhibition at submicromolar concentrations: number of cell lines of those tested
Outline: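 Five-dose NCI standard protocol screen of test compound against 60 human tumour lines from nine cancer types. pGI₅₀, pTGI and pLC₅₀ are −log molar concentrations giving 50% net growth inhibition, total growth inhibition and 50% net cell death. MG_MID is the arithmetic mean over all tested lines. Counts give the lines with each value ≤100 μM. Where an effect was not reached, the highest tested concentration was used.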

purified tubulin = test: Assembly of purified tubulin; assay type: biochemical; conditions: data not presented
tubulin = test: Inhibition of colchicine binding to tubulin; conditions: data not presented
K562 cells [2] = test: Cell morphology under light microscopy; assay type: cell-based, human; conditions: K562, 48 h, 10 and 25 μM
Outline: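 K562 cells, cultured in medium with 5% FBS, 100 U/mL penicillin and 100 μg/mL streptomycin at 37 °C under 5% CO₂, were seeded at 8 × 10³/well and exposed to test compound for 48 h alongside untreated control. Morphology was then examined by light microscopy at 200× magnification.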

K562 cells [3] = test: Hoechst 33342 nuclear staining, fluorescence microscopy; assay type: cell-based, human; conditions: 10 μM, 48 h
Outline: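 K562 cells were plated at 8 × 10³/well on poly-D-lysine-coated plates and left to adhere overnight. They were prestained with Hoechst 33342 in medium for 30 min, washed with PBS and resuspended in medium, then given test compound or vehicle for 48 h.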

K562 cells [4] = test: Annexin V-FITC/PI staining flow cytometry; assay type: cell-based, human; conditions: 10 μM, 24 h
Outline: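 K562 cells were grown in RPMI 1640 with 5% FBS and antibiotics at 37 °C in 5% CO₂, then exposed to test compound for 24 h. Cells were harvested, centrifuged at 800 rpm for 10 min and washed in PBS. 10⁵ cells per sample were stained with annexin V-FITC plus PI for 15 min in the dark. Flow cytometry read FL1 (530 nm) and FL3 (>575 nm) over 10,000 events. Areas: C1 necrotic, C2 late apoptotic, C3 viable, C4 early apoptotic.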

pro-caspase 6 = test: Western blotting analysis of pro-caspase 6; assay type: cell-based, human; conditions: K562, 10 μM, 48 h
Outline: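 K562 cells were seeded at 1.5 × 10⁵/well and treated 48 h with 10 μM test compound. Lysate protein was measured by Lowry assay, run on SDS-PAGE and transferred to nitrocellulose. Pro-caspase 3 and 6 were detected with specific alkaline phosphatase-conjugated antibodies. Loading was checked by Ponceau red and β-actin immunoblot, and bands were quantified by densitometry. Blots are representative of at least three experiments.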

| Compound | CC50 [1] [µM] | cytotoxicity in NCI screen [1] | pTGI MG_MID [1] | pTGI No. giving positive results [1] | cellular lines with 50% growth inhibition at submicromolar concentrations [1] | effects on the assembly of purified tubulin (purified tubulin) | inhibition of colchicine binding to tubulin (tubulin) | morphological changes (K562 cells [2]) | nuclear morphology typical of apoptosis (K562 cells [3]) | necrotic cells (K562 cells [4]) | reduction in the level of pro-caspase 6 (pro-caspase 6) [%] |
| --- | --- | --- | --- | --- | --- | --- | --- | --- | --- | --- | --- |
| NC(=O)c1cc(Cl)ccc1NC(=O)COc1ccccc1 [Compound 17f, 5-Chloro-2-(2-phenoxyacetamido)benzamide] | > 100 | low cytotoxicity | 4.14 | 10 | 3 of 57 | negligible effects | negligible effects | – | – | – | – |
| NC(=O)c1cc(I)ccc1NC(=O)COc1ccccc1 [Compound 17j, 5-Iodo-2-(2-phenoxyacetamido)benzamide] | > 89.1 | low cytotoxicity | 4.45 | 25 | 44 of 56 | negligible effects | negligible effects | remarkable reduction in cell number and cell size | chromatin condensation and nuclear fragmentation | no necrotic cells were detected | −20 |
| COc1ccc(NC(=O)COc2ccccc2)c(C(N)=O)c1 [Compound 17r, 5-Methoxy-2-(2-phenoxyacetamido)benzamide] | > 97.7 | low cytotoxicity | 4.31 | 25 | 30 of 56 | negligible effects | negligible effects | – | – | – | – |
| COc1cc(NC(=O)COc2ccccc2)c(C(N)=O)cc1OC [Compound 17u, 4,5-Dimethoxy-2-(2-phenoxyacetamido)benzamide] | > 93.3 | low cytotoxicity | 4.31 | 23 | 26 of 58 | negligible effects | negligible effects | remarkable reduction in cell number and cell size | chromatin condensation and nuclear fragmentation | – | −50 |
